SR-BI DiI inh: inhibitors of mouse SR-BI mediated HDL lipid uptake; Q61009; ldlA[mSR-BI] CHO cells, DiI-HDL uptake fluorescence, 3 h; inhibition, % at 12.5 µM; actives 0.96% (n = 320,000); AID 488896;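 active means mean replicate inhibition of at least 70% and a set share of replicates each scoring 70 or more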;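 further: 0% = median of neutral control wells and 100% = median of positive control wells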
Target sequence (Q61009 whole entry, looked up): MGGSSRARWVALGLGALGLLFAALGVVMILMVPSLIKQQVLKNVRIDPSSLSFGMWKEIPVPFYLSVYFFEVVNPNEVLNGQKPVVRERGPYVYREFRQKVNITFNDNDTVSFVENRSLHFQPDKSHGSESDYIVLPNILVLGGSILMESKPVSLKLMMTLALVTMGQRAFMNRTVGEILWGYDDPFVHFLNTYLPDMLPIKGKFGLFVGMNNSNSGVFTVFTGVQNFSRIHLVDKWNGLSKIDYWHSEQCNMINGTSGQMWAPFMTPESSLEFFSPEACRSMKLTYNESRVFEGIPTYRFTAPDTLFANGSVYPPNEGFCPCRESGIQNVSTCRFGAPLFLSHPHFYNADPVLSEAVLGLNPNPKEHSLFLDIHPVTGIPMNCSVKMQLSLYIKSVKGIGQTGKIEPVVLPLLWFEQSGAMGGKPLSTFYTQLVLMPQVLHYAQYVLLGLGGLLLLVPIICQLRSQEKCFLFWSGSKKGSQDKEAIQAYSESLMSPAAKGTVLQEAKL
SR-BI uptake up: enhances SR-BI lipid uptake from DiI-HDL; activation, % at 12.5 µM; actives 0.096% (n = 320,000); CHO ldlA[mSR-BI] cells, DiI-HDL uptake fluorescence, 3 h; 100 = double the neutral-control signal;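 active means mean replicate activation of at least 60% and every replicate at or above 60%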;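 further: 0% = median plate neutral-control signal and 100% = twice that signal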
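Assay system: LDL receptor-deficient CHO ldlA cells overexpressing murine SR-BI / Medium: BSA-supplemented, HEPES-buffered Ham's F12, pH 7.4 / Probe or stimulus: DiI-labelled HDL at 10 µg/mL final / Timing: compound with DiI-HDL co-incubation, 3 h at 37 °C / Technique: bottom-read cell fluorescence after medium removal, ex 550/em 595 nm / Measure: HDL uptake via cellular fluorescence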
Xi reactivation: reactivates the inactive X chromosome in mouse fibroblasts | XiGFP mouse fibroblasts, % GFP-positive cells imaging, 3 d; cells co-treated with 5-aza-dC sensitizer; scaled so ellipticine positive control = 100% | activation, % at 7.58 µM | actives 0.055% (n = 360,000);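 active means mean normalized replicate activation at least 10% and every replicate at or above 10%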;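 further: 0% = median of on-plate neutral control wells and 100% = ellipticine 6 µM median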
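assay system = SV40-immortalized XiGFP fibroblast cells, line 68-5-11 | buffer or medium = DMEM plus 5-aza-dC sensitizer | doses = single-point pinned compound dosing | times = 3-day compound exposure, then 15 min fixation at room temperature | benchmarks = positive control ellipticine, 6 µM final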
NSD2 inh: blocks human histone methyltransferase NSD2; O96028; NSD2 peptide methylation, AlphaScreen, 120 min; inhibition, % at 12.5 µM; actives 0.54% (n = 310,000); AID 743445; in the data active means inhibition above about 50%
HGIII-sPLA2 inh: Blocks human group III sPLA2 activity | QFRET BODIPY PC-A2 liposome hydrolysis, fluorescence | inhibition, % at 12.2 µM | actives 0.56% (n = 370,000) | AID 743126;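 active means inhibition above mean plus 3 SD of compounds lying within the high and low control bounds, cut at about 19% in these data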;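 further: 0% = median of test compound wells and 100% = no enzyme DMSO wells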
ARNT TACC3 PPI: disrupts binding between human ARNT and TACC3; inhibition, % at 9.99 µM; Q9Y6A5; AID 623870; actives 0.66% (n = 390,000); AlphaScreen His-ARNT PAS-B/GST-TACC3 binding, luminescence; TACC3 fragment carries E629A point mutation;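 active means mean inhibition of replicates at least 50% and at least half of replicates each reaching 50%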;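 further: 0% = complete ARNT plus TACC3 wells and 100% = ARNT alone without TACC3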
sPLA2 confirm: human GIII-sPLA2 inhibition, confirmation; inhibition, % at 12.2 µM; actives 34% (n = 2,000); shares compounds with HGIII-sPLA2 inh; AID 743280; recombinant hGIII-sPLA2, BODIPY PC-A2 QFRET fluorescence;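 active means mean inhibition across triplicates above the hit cutoff set in the earlier primary screen, cut at about 19% in these data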;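 further: 0% = enzyme with DMSO and 100% = DMSO wells lacking enzyme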
535nm interf: optically interferes with 535nm fluorescence in sPLA2 counter-screen; shares compounds with HGIII-sPLA2 inh; BODIPY FL product fluorescence interference, QFRET; inhibition, % at 12.2 µM; actives 8.5% (n = 2,000);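 active means average inhibition above the solvent-only control mean plus 3 SD, cut at about 6% in these data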;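 further: 0% = DMSO with substrate plus product and 100% = DMSO with substrate alone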
BODIPY interf DR: counter-screen for HGIII-sPLA2 inhibitors: 535nm fluorescence interference, dose response; 240 tested, under 10 active; IC50, µM; BODIPY FL product fluorescence interference, cell-free; shares compounds with HGIII-sPLA2 inh;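 active means IC50 at or below 10 µM; inactive means IC50 above 10 µM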
Numbers without * were called inactive; · = not tested or not shown; ! = not active in a repeat. An excerpt weighted towards active compounds, which were near 2% of everything screened.

SMILES	SR-BI DiI inh	SR-BI uptake up	Xi reactivation	NSD2 inh	HGIII-sPLA2 inh	ARNT TACC3 PPI	sPLA2 confirm	535nm interf	others
Cc1cc(C)nc(SCc2cn3cc(Cl)ccc3n2)n1	21.9	-21.9	0.0	-1.6	20.7*	-8.2	3.0	-9.3
CCC(=O)Nc1cc(C)c(NC(=O)CCc2ccccc2)cn1	3.3	-3.3	·	3.0	-2.2	-0.5	·	·
COC(=O)C1CCN(C(=O)NC2CCCCC2)CC1	-11.5	11.5	·	-3.2	-0.8	-3.5	·	·
COc1ccc(C2NCCc3c2[nH]c2ccccc32)cc1CSc1nc2ccccc2s1 (configuration not stated)	-21.8	21.8	0.1	1.6	19.8*	2.6	-2.3	-3.9
O=C(NCC(c1cccs1)N1CCOCC1)c1cc([N+](=O)[O-])ccc1Cl (configuration not stated)	-37.8	37.8	0.3	-1.4	19.4*	-15.9	0.1	-3.9
CN(Cc1ccccc1)S(=O)(=O)c1ccc(NC(=O)C2CCCCC2C(=O)O)cc1 (configuration not stated)	-11.3	11.3	-0.1	-1.9	1.2	·	·	·
COc1ccc2nc(Nc3ccc4c(c3)OCO4)sc2c1	-14.8	14.8	·	·	85.7*	-4.5	-0.7	1.6
Cc1cccc(N2CCN(S(=O)(=O)c3c(C)noc3/C=C/N(C)C)CC2)c1C	4.7	-4.7	0.0	1.9	27.1*	-4.3	23.7*	-4.9
O=C(O)CNS(=O)(=O)Cc1ccccc1	·	·	0.1	15.2	20.5*	-10.5	5.1	-6.4
Cc1cccc(NC(=S)N/N=C2/CCCCc3ccccc32)c1	12.8	-12.8	0.0	0.5	16.2	1.3	·	·
Cc1occc1C(=O)N/N=C/c1c(O)ccc2ccccc12	114.0*	-114.0	-0.1	-0.6	22.7*	·	-1.1	2.1
Cc1scc(C(=O)NNC(=S)NC(C)c2ccccc2)c1C (configuration not stated)	-28.7	28.7	0.0	0.2	30.3*	10.0	17.8	5.1
Cc1cc(C)c(-c2c(O)c3c(n(C)c2=O)CC(C)(C)CC3=O)c(C)c1	13.8	-13.8	0.2	-5.0	21.4*	-2.2	-4.0	-1.7
COC(=O)c1ccc(C(=O)OC)c(NC(=S)N2CCC(C)CC2)c1	18.2	-18.2	-0.1	-1.4	22.4*	-2.3	6.6	-6.2
COc1cc([N+](=O)[O-])c(OC)cc1SCc1n[nH]c(=S)n1-c1ccc(C)cc1	-0.1	0.1	-0.2	4.3	19.3*	-0.2	22.1*	5.4
CC(=O)Nc1cc(C(=O)OC(C(=O)c2ccccc2)c2ccccc2)ccc1C (configuration not stated)	3.5	-3.5	·	-0.2	-10.5	-8.9	·	·
Cc1ccc(C(=O)Nc2ccccc2C(=O)NCC2CCCO2)cc1 (configuration not stated)	0.1	-0.1	-0.1	-5.9	1.2	-3.3	·	·
CCCNC(=O)c1ccc(CN2CCc3ccccc3C2)cc1	-22.1	22.1	·	-0.5	4.7	-3.4	·	·
C[C@@H]1CN([C@@H](C)CO)C(=O)c2cccc(NS(=O)(=O)c3ccccc3)c2O[C@@H]1CN(C)S(=O)(=O)c1ccccc1	·	·	-0.4	·	·	-1.3	·	·
CS(=O)(=O)N(CC(=O)NCCSCc1ccccc1)c1ccccc1Br	-18.6	18.6	0.1	-1.1	7.0	-2.5	·	·
COc1ccc(CNC(=O)CSc2nc3ccc(N)cc3s2)cc1	-1.5	1.5	-0.1	6.2	28.5*	-1.3	12.0	-3.3
